Results collected from several papers.

Compound | target | test | conditions | measurement | value
CNCCN1CCC(OCc2ccccc2)CC1 | Protein arginine N-methyltransferase 6 (PRMT6, Homo sapiens, UniProt Q96LA8) | thermal stability, DSF | 200 µM | ΔTm | 11.3 °C
Nc1ncc(-c2nc(N3CCOCC3)nc(N3CCOCC3)n2)c(C(F)F)n1 | Androgen receptor (AR, Homo sapiens, UniProt P10275) | cell-free assay, radioligand | 10 µM | remaining signal | 89.3%
Cc1nn(C)cc1-c1nc2c(N3CCN(Cc4ccc(Cl)cc4)CC3)c(Cl)cnc2[nH]1 | Tyrosine-protein kinase ABL1, non-phosphorylated (ABL1, Homo sapiens, UniProt P00519, F317L) | binding, competition with immobilised ligand | 1 µM | remaining binding | 100%
CCN(CC)CCCC[C@H](NC(=O)[C@H](CC(C)C)NC(=O)[C@H](C)NC(=O)[C@H](Cc1ccccc1)NC(=O)c1ccc(C(C)(C)C)cc1)C(=O)N[C@@H](CO)C(=O)OC | Histone acetyltransferase p300 (EP300, Homo sapiens, UniProt Q09472) | thermal stability, DSF | 25 µM | ΔTm | 0.7 °C
O=C(O)C(F)(F)C(F)(F)C(F)(F)C(F)(F)C(F)(F)C(F)(F)C(F)(F)F | Solute carrier family 22 member 11 (SLC22A11, Homo sapiens, UniProt Q9NSA0) | transporter uptake, substrate | pH 6.8 | Km | 9.95 µM
COc1ncccc1-c1cnn2ccc(N3CCN(C(=O)OC(C)C)CC3)nc12 | Receptor-interacting serine/threonine-protein kinase 4 (RIPK4, Homo sapiens, UniProt P57078) | binding, competition with immobilised ligand | 1 µM | remaining binding | 70%
CC[C@@H]1CN2CC[C@@]3(O)C(=Nc4cccc(C)c43)[C@@H]2C[C@@H]1/C(=C\OC)C(=O)OC | Delta-type opioid receptor (OPRD1, Homo sapiens, UniProt P41143) | β-arrestin recruitment, agonist | – | Emax | > 100%
Cn1cc(-c2cc(F)cc(N3CCn4c(cc5c4CCCC5)C3=O)c2CO)cc(Nc2ccc(N3CCN(C4COC4)CC3)cn2)c1=O | Tyrosine-protein kinase ABL1 (ABL1, Homo sapiens, UniProt P00519, T315I) | enzyme activity, inhibitor | 0.1 µM | inhibition | 4%
C#Cc1n[nH]c2c(-c3cn(C(C)c4ccccn4)c(=O)[nH]c3=O)cc(F)cc12 (stereo not shown) | Insulin-like growth factor 1 receptor (IGF1R, Homo sapiens, UniProt P08069) | enzyme activity, inhibitor | 1 µM | inhibition | -0.9%
COc1ccc(S(=O)(=O)N(CC(=O)NO)CC(C)C)cc1 | Neutrophil collagenase (MMP8, Homo sapiens, UniProt P22894) | enzyme activity, inhibitor | 0.1 µM | inhibition | 43%
